In data set [1] the test system is Rattus norvegicus. Put plainly: Inhibition of plasma testosterone levels in Sprague-Dawley rat at 9.8 uM, sc by enzyme-linked immunosorbent assay. Format: functional. Put shortly:
(§1)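 Intact adult male Sprague-Dawley rats (275–310 g, 3 per group) received subcutaneous mini-pumps for seven days. Solutions were in 1:3 DMSO/water: 19.6 μM (~0.66 nM/day/kg), or 9.8 μM (~0.33 nM/day/kg). Sham-operated controls. Plasma was sampled on days 3–7 and testosterone measured by ELISA. Values are means of days 4–7.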

Data set [2] is described as follows: Solubility in 5% mannitol. Format: physicochemical.
Data set [3] relates to Rattus norvegicus. Put plainly: Inhibition of plasma testosterone levels in Sprague-Dawley rat at 19.6 uM, sc by enzyme-linked immunosorbent assay. Format: functional. The gist of the method:
as §1

Data set [4] addresses T1, Gonadotropin-releasing hormone receptor (Rattus norvegicus, UniProt P30969).
T1 sequence (P30969 whole entry): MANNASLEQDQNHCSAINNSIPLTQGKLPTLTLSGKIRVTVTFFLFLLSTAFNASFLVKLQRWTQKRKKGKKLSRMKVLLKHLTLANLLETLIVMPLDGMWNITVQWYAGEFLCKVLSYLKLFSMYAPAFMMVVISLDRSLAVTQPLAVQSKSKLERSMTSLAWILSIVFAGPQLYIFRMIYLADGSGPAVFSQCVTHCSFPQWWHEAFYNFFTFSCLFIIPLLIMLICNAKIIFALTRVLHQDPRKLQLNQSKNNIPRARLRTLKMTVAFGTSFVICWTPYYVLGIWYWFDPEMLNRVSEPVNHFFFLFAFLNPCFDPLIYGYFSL
As to the kind of experiment: Antagonist activity at rat GnRHR expressed in HEK293 cells assessed as inhibition of GnRH-induced luciferase response by reporter gene assay. Format: functional, cell-based. Put shortly:
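Rat GnRHR stably expressed in HEK293 cells, transiently transfected with an NFAT-responsive luciferase reporter, plated after 16 h and assayed next day. Compound in 1% DMSO was given 10 min before 1 nM GnRH (final), ≥5 h at 37 °C, then luminescence. Duplicates at 11 half-log concentrations. IC50 by four-parameter logistic fit, geometric mean of ≥2 experiments.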
A general note: A reporter such as luciferase makes a cellular process visible.

Data set [5] addresses T2, Gonadotropin-releasing hormone receptor (Homo sapiens, UniProt P30968).
T2 sequence (P30968 whole entry): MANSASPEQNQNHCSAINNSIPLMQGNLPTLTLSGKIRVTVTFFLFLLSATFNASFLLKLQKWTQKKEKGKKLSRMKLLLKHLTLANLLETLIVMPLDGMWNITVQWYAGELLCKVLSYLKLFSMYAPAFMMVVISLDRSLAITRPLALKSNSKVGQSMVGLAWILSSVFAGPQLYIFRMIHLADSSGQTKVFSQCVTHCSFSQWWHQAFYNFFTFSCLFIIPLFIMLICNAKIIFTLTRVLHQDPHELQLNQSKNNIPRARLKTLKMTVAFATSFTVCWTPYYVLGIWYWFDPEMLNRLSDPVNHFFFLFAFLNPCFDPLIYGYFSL
Put plainly: Antagonist activity at human GnRHR expressed in HEK293 cells assessed as inhibition of GnRH-induced luciferase response by reporter gene assay. Format: functional, cell-based. Put shortly:
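HEK293 cells stably expressing cloned human GnRHR and an LH alpha-subunit-promoter luciferase reporter, plated overnight. Compound in 1% DMSO was added 10 min before GnRH (1 nM final), then ≥5 h at 37 °C, 5% CO2, then luminescence. 11 half-log concentrations in duplicate. IC50 from four-parameter logistic fit, reported as geometric mean of ≥2 experiments.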

A short description of data set [6]: Ratio of IC50 for rat GnRHR to IC50 for human GnRHR in HEK293 cells. Format: functional.
Data set [7] deals with T3, Gonadotropin-releasing hormone receptor (Homo sapiens) (UniProt P30968).
T3 sequence (whole entry): T2 sequence (P30968 whole entry)
As to the kind of experiment: Antagonist activity at human GnRHR expressed in COS7 cells assessed as inhibition of GnRH-stimulated inositol phosphate production after 2 hrs. Format: functional, cell-based. To be noted: COS-7, filed as antagonist. The gist of the method: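 COS-7 cells transiently transfected with WT hGnRH-R cDNA, labelled 18 h at 37 °C with 4 μCi/mL [3H]myo-inositol in inositol-free DMEM. Cells were washed in medium with 5 mM LiCl, then co-incubated 2 h at 37 °C with 10−8 M GnRH plus analogue at 10−8 to 10−5 M. IP was measured by Dowex anion-exchange and scintillation counting. Triplicate, repeated three or more times.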

In general, solubility refers to the concentration that dissolves in the medium under given conditions. What is called IC50 is the point on the concentration scale where inhibition reaches its midpoint.

The structures appear in SMILES notation. In brackets after ≈: the same amount, converted by molar mass. Starred links: 1 amine or outer side, 2 acyl side, 3 side chain; linkers in the order of their positions; H or OH if unused. Non-standard residues stand in square brackets, D forms with d. Residues, ends and D or L forms follow the SMILES beside them. Phe(4-NH(5-NH2triazol-3-yl)) = Nc1nc(Nc2ccc(C[C@H](N)C(=O)O)cc2)n[nH]1; X1 = Nc1nc(Nc2ccc(C[C@@H](N[*:1])C(=O)[*:2])cc2)n[nH]1; dPhe(4-Cl) = N[C@H](Cc1ccc(Cl)cc1)C(=O)O; d2Nal = N[C@H](Cc1ccc2ccccc2c1)C(=O)O; Lys(iPr) = CC(C)NCCCC[C@H](N)C(=O)O; d3Pal = N[C@H](Cc1cccnc1)C(=O)O

`CC(=O)N[C@H](Cc1ccc2ccccc2c1)C(=O)N[C@H](Cc1ccc(Cl)cc1)C(=O)N[C@H](Cc1cccnc1)C(=O)N[C@@H](CO)C(=O)N[C@@H](Cc1ccc(Nc2n[nH]c(N)n2)cc1)C(=O)N[C@H](Cc1ccc(Nc2n[nH]c(N)n2)cc1)C(=O)N[C@@H](CC(C)C)C(=O)N[C@@H](CCCCNC(C)C)C(=O)N1CCC[C@H]1C(=O)N[C@H](C)C(N)=O.CC(=O)O` [PRAZARELIX ACETATE] (Ac-[d2Nal][dPhe(4-Cl)][d3Pal]S[Phe(4-NH(5-NH2triazol-3-yl))][X1]L[Lys(iPr)]P[dA]-NH2) had an Activity in the data set with Rattus norvegicus [1] of 1.39 ng/mL. This compound also came in with a solubility in data set [2] of 50 mg/mL. For the same compound, the Plasma testosterone level in the data set on Rattus norvegicus [3] worked out at 0.32 ng/mL. Moreover, the IC50 is reported as 1.4 nM (antagonist) in data set [4] and 1.36 nM (antagonist) in data set [5]. Moreover, the “Ratio IC50” value in data set [6] was determined as 1.03.

In the case of `CC(=O)Nc1ccc(C[C@H](NC(=O)[C@H](CO)NC(=O)[C@@H](Cc2cccnc2)NC(=O)[C@@H](Cc2ccc(Cl)cc2)NC(=O)[C@H](NC(C)=O)Sc2ccc3ccccc3c2)C(=O)N[C@H](Cc2ccc(NC(C)=O)cc2)C(=O)N[C@@H](CC(C)C)C(=O)N[C@@H](CCCCNC(C)C)C(=O)N2CCC[C@H]2C(=O)N[C@H](C)C(N)=O)cc1`, in data set [2], the solubility stood at 50 mg/mL (≈ 32.2 mM). Further, the Plasma testosterone level in the data set on Rattus norvegicus [3] was found to be 1.03 ng/mL. In addition, the Activity result in data set [7] was “Antagonist”. Further, the figures for the IC50 in data set [4] and in data set [5] were 4.4 nM (antagonist) and 0.73 nM (antagonist), respectively. Also, the “Ratio IC50” value in data set [6] came out at 6.03.

On to `CS[C@H](NC(=O)[C@@H]1CCCN1C(=O)[C@H](CCCCNC(C)C)NC(=O)[C@H](CC(C)C)NC(=O)[C@@H](Cc1ccc(NC(C)=O)cc1)NC(=O)[C@H](Cc1ccc(NC(C)=O)cc1)NC(=O)[C@H](CO)NC(=O)[C@@H](Cc1cccnc1)NC(=O)[C@@H](Cc1ccc(Cl)cc1)NC(=O)[C@@H](Cc1ccc2ccccc2c1)NC(C)=O)C(N)=O`, for which the solubility in data set [2] stood at 50 mg/mL (≈ 31.9 mM). The same compound had a Plasma testosterone level in the data set on Rattus norvegicus [3] of 2.21 ng/mL. Also, the Activity entry in data set [7] is “Antagonist”. For the same compound, the IC50 is 1.7 nM (antagonist) in data set [4] and 0.8 nM (antagonist) in data set [5]. The “Ratio IC50” value in data set [6] worked out at 2.13.

Consider `CS[C@@H](NC(=O)[C@@H]1CCCN1C(=O)[C@H](CCCCNC(C)C)NC(=O)[C@H](CC(C)C)NC(=O)[C@@H](Cc1ccc(NC(C)=O)cc1)NC(=O)[C@H](Cc1ccc(NC(C)=O)cc1)NC(=O)[C@H](CO)NC(=O)[C@@H](Cc1cccnc1)NC(=O)[C@@H](Cc1ccc(Cl)cc1)NC(=O)[C@@H](Cc1ccc2ccccc2c1)NC(C)=O)C(N)=O`, for which the solubility in data set [2] is 50 mg/mL (≈ 31.9 mM). The Plasma testosterone level in the data set on Rattus norvegicus [3] is 1.97 ng/mL. Also, the Activity entry in data set [7] was “Antagonist”. For the same compound, the results for the IC50 in data set [4] and in data set [5] were 1.7 nM (antagonist) and 0.6 nM (antagonist), respectively. Moreover, the “Ratio IC50” value in data set [6] is given as 2.83.

Regarding `CC(=O)Nc1ccc(C[C@H](NC(=O)[C@H](CO)NC(=O)[C@@H](Cc2cccnc2)NC(=O)[C@@H](Cc2ccc(Cl)cc2)NC(=O)[C@@H](Cc2ccc3ccccc3c2)NC(C)=O)C(=O)N[C@H](Cc2ccc(NC(C)=O)cc2)C(=O)N[C@@H](SC(C)C)C(=O)N[C@@H](CCCCNC(C)C)C(=O)N2CCC[C@H]2C(=O)N[C@H](C)C(N)=O)cc1`, the concentration in solution in data set [2] (solubility) was 50 mg/mL (≈ 32.2 mM). Moreover, the Plasma testosterone level with Rattus norvegicus [3] worked out at 1.59 ng/mL. The Activity result in data set [7] was “Antagonist”. Further, the IC50 in data set [4] is reported as 2.5 nM (antagonist); in data set [5] it was 0.31 nM (antagonist). Besides, in data set [6], the “Ratio IC50” value is recorded as 8.07.

The compound `CC(=O)Nc1ccc(C[C@H](NC(=O)[C@H](CO)NC(=O)[C@@H](Cc2cccnc2)NC(=O)[C@@H](Cc2ccc(Cl)cc2)NC(=O)[C@@H](Cc2ccc3ccccc3c2)NC(C)=O)C(=O)N[C@H](Cc2ccc(NC(C)=O)cc2)C(=O)N[C@@H](CC(C)C)C(=O)N[C@@H](CCCCNC(C)C)C(=O)N2CCC[C@H]2C(=O)N[C@H](C)C(N)=O)cc1` [ACYLINE] yielded a solubility in data set [2] of 50 mg/mL (≈ 32.6 mM). The Plasma testosterone level with Rattus norvegicus [3] amounted to 0.69 ng/mL. Besides, in data set [7], the Activity result was “Antagonist”. Besides, the IC50 is listed as 1.5 nM (antagonist) in data set [4] and 0.52 nM (antagonist) in data set [5]. For the same compound, in data set [6], the “Ratio IC50” value came out at 2.89.

The values above are taken from ChEMBL document CHEMBL1147132, “Structure-activity relationship studies of gonadotropin-releasing hormone antagonists containing S-aryl/alkyl norcysteines and their oxidized derivatives” (J Med Chem, 2007).
